Test results reported in ChEMBL document CHEMBL1155309, “Synthesis of 3,6-disubstituted 7H-1,2,4-triazolo[3,4-b]-1,3,4-thiadiazines as novel analgesic/anti-inflammatory compounds” (Eur J Med Chem, 2009).

Experiments:
[1] = system: Mus musculus; test: Antiinflammatory activity in BALB/c mouse assessed as inhibition of carrageenan-induced paw edema at 200 mg/kg, po after 360 mins; format: functional; conditions: 6 h
In short: (§1)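 Oral dosing in 0.5% CMC/water suspension, vehicle for controls. 1 h later, carrageenan (0.5 mg/25 µl saline) injected subplantar into right hind paw, 25 µl saline into left. Right–left footpad thickness measured by dial callipers every 90 min for 6 h. % inhibition = [(n − n′)/n]×100 versus control. Groups of 3 (100 mg/kg screen) or 4–5 mice.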

[2] = system: Mus musculus; test: Analgesic activity in BALB/c mouse assessed as decrease in acetic acid-induced writhing at 100 mg/kg, po administered 1 hr prior to acetic acid challenge by Koster's test; format: functional
In short: (§2)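 Test samples suspended in distilled water/0.5% CMC given orally; vehicle to controls. 1 h later, 3% (w/v) acetic acid i.p. (0.1 ml/10 g). Starting 5 min after injection, writhings counted for 10 min. Result expressed as % change from writhing controls. Groups of 4 mice (preliminary 100 mg/kg) or 4–5 mice (50/200 mg/kg). Two-tailed Student's t test.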

[3] = system: Mus musculus; test: Analgesic activity in BALB/c mouse assessed as decrease in acetic acid-induced writhing at 50 mg/kg, po administered 1 hr prior to acetic acid challenge by Koster's test; format: functional; in short: as §2
[4] = system: Mus musculus; test: Analgesic activity in BALB/c mouse assessed as decrease in acetic acid-induced writhing at 200 mg/kg, po administered 1 hr prior to acetic acid challenge by Koster's test; format: functional; in short: as §2
[5] = system: Mus musculus; test: Gastrointestinal toxicity in BALB/c mouse assessed as acute ulcerogenic risk at 200 mg/kg, po; format: organism-based; parameters: dose 200 mg/kg, route oral; conditions: in vivo
In short: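 Mice, fasted overnight with free water, received 200 mg/kg orally as a suspension in distilled water with 0.5% carboxymethyl cellulose, in groups of 4–5. They were first used in the acetic acid writhing test. Eight hours after that test they were killed under deep ether anaesthesia, and their stomachs were removed and scored for ulcers. Acetylsalicylic acid 200 mg/kg was the reference.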

[6] = system: Mus musculus; test: Antioxidant activity in BALB/c mouse assessed as TBARS level per gram of wet weight of tissue at 200 mg/kg, po; format: functional; parameters: unit: nmol/g
In short: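 Mice dosed orally at 200 mg/kg were killed under ether 8 h after the writhing test and stomachs removed. Tissue extract supernatant obtained by centrifugation (1000×g 10 min, then 2000×g 30 min, 4 °C). Heated with TBA in boiling water for 60 min, TCA added, absorbance read at 532 nm against blank tissue. Calibrated with 1,1,3,3-tetraethoxypropane; reported as nmol TBARS/g wet tissue.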

[7] = system: Mus musculus; test: Acute toxicity in BALB/c mouse assessed as diarrhea and depression at 50 to 200 mg/kg, po after 72 hrs; format: organism-based; parameters: dose 50-200 mg/kg, route oral; conditions: in vivo
[8] = system: Mus musculus; test: Antiinflammatory activity in BALB/c mouse assessed as inhibition of carrageenan-induced paw edema at 200 mg/kg, po after 270 mins; conditions: 4.5 h
[9] = system: Mus musculus; test: Antiinflammatory activity in BALB/c mouse assessed as inhibition of carrageenan-induced paw edema at 100 mg/kg, po after 90 mins; format: functional; conditions: 1.5 h; in short: as §1
[10] = system: Mus musculus; test: Antiinflammatory activity in BALB/c mouse assessed as inhibition of carrageenan-induced paw edema at 100 mg/kg, po after 180 mins; format: functional; conditions: 3 h; in short: as §1
[11] = system: Mus musculus; test: Antiinflammatory activity in BALB/c mouse assessed as inhibition of carrageenan-induced paw edema at 100 mg/kg, po after 270 mins; format: functional; conditions: 4.5 h; in short: as §1
[12] = system: Mus musculus; test: Antiinflammatory activity in BALB/c mouse assessed as inhibition of carrageenan-induced paw edema at 100 mg/kg, po after 360 mins; format: functional; conditions: 6 h; in short: as §1
[13] = system: Mus musculus; test: Antiinflammatory activity in BALB/c mouse assessed as inhibition of carrageenan-induced paw edema at 50 mg/kg, po after 90 mins; format: functional; conditions: 1.5 h; in short: as §1
[14] = system: Mus musculus; test: Antiinflammatory activity in BALB/c mouse assessed as inhibition of carrageenan-induced paw edema at 100 mg/kg, po after 180 mins; conditions: 3 h
[15] = system: Mus musculus; test: Antiinflammatory activity in BALB/c mouse assessed as inhibition of carrageenan-induced paw edema at 200 mg/kg, po after 270 mins; format: functional; conditions: 4.5 h; in short: as §1
[16] = system: Mus musculus; test: Antiinflammatory activity in BALB/c mouse assessed as inhibition of carrageenan-induced paw edema at 200 mg/kg, po after 90 mins; format: functional; conditions: 1.5 h; in short: as §1
[17] = system: Mus musculus; test: Antiinflammatory activity in BALB/c mouse assessed as inhibition of carrageenan-induced paw edema at 50 mg/kg, po after 360 mins; format: functional; conditions: 6 h; in short: as §1

| SMILES | inhibition in vivo at 200 mg/kg [1] [%] | inhibition in vivo at 100 mg/kg [2] [%] | inhibition in vivo at 50 mg/kg [3] [%] | inhibition in vivo at 200 mg/kg [4] [%] | Activity [5] | Activity [6] [nmol] | Activity [7] | inhibition in vivo at 200 mg/kg [8] [%] | inhibition in vivo at 100 mg/kg [9] [%] | inhibition in vivo at 100 mg/kg [10] [%] | inhibition in vivo at 100 mg/kg [11] [%] | inhibition in vivo at 100 mg/kg [12] [%] | inhibition in vivo at 50 mg/kg [13] [%] | inhibition in vivo at 100 mg/kg [14] [%] | inhibition in vivo at 200 mg/kg [15] [%] | inhibition in vivo at 200 mg/kg [16] [%] | inhibition in vivo at 50 mg/kg [17] [%] |
| --- | --- | --- | --- | --- | --- | --- | --- | --- | --- | --- | --- | --- | --- | --- | --- | --- | --- |
| COc1ccc(Cc2n[nH]c(=S)n2N)cc1 | 33.3 | 30.2 | 23.4 | 46.7 | Non-toxic | 93 | Non-toxic | 32.2 | – | – | – | – | – | – | – | – | – |
| COc1ccc(CCc2n[nH]c(=S)n2N)cc1 | 37.5 | 56.6 | 9.5 | 56.1 | Non-toxic | 105.9 | Non-toxic | 33.9 | – | – | – | – | – | – | – | – | – |
| COc1ccc(Cc2nnc3n2N=C(c2ccc(Cl)cc2)CS3)cc1 | 38.9 | 33 | 9.9 | 39 | Non-toxic | 97.9 | Non-toxic | 25 | – | – | – | – | – | – | – | – | – |
| COc1cc(CCc2nnc3n2N=C(c2ccc(F)cc2)CS3)cc(OC)c1OC | 23 | 43.1 | 35.2 | 56.1 | – | 105.1 | Non-toxic | 46.4 | 40.7 | 21.4 | 57.9 | 38.9 | 34.5 | – | – | – | – |
| COc1ccc(CCc2nnc3n2N=C(c2ccc(F)cc2)CS3)cc1 | 27.1 | 29.2 | 25 | 37 | – | 103.5 | Non-toxic | 34 | 26 | – | – | – | – | 33.7 | – | – | – |
| COc1ccc2c(c1)c(CC(=O)O)c(C)n2C(=O)c1ccc(Cl)cc1 [INDOMETHACIN] | – | – | – | – | – | – | – | – | 41.9 | – | – | – | – | 43.1 | – | – | – |
| COc1ccc(CCc2nnc3n2N=C(c2ccc(Cl)cc2)CS3)cc1 | 50 | 71.5 | 20.2 | 62.4 | – | 108.4 | Non-toxic | – | – | – | – | – | – | 29.4 | 20.4 | – | – |
| COc1ccc(CCc2nnc3n2N=C(c2ccccc2)CS3)cc1 | 37.5 | 42.8 | 6.4 | 44.2 | – | 110.8 | Non-toxic | 50 | – | – | – | – | – | – | – | – | – |
| COc1cc(CCc2n[nH]c(=S)n2N)cc(OC)c1OC | 41.7 | 52.4 | 23.1 | 54.2 | – | 104.3 | Non-toxic | – | – | – | – | – | – | – | 20.4 | 39.3 | – |
| COc1ccc(Cc2nnc3n2N=C(c2ccccc2)CS3)cc1 | – | 39.5 | 14.3 | 46.4 | – | 112.3 | Non-toxic | – | – | – | – | – | – | – | – | – | – |
| COc1cc(Cc2nnc3n2N=C(c2ccc(F)cc2)CS3)cc(OC)c1OC | 25 | 35 | 22.1 | 52.2 | – | 107.6 | Non-toxic | 24.9 | – | – | – | – | – | 26.8 | – | – | – |
| CC(=O)Oc1ccccc1C(=O)O [ASPIRIN] | – | – | – | 54.4 | – | 118.2 | – | – | – | – | – | – | – | – | – | – | – |
| COc1cc(CCc2nnc3n2N=C(c2ccccc2)CS3)cc(OC)c1OC | 29.2 | 17.1 | 32.4 | 27.5 | – | 100.3 | Non-toxic | 46.4 | 31.7 | – | – | – | – | 38.5 | – | – | – |
| COc1cc(Cc2nnc3n2N=C(c2ccccc2)CS3)cc(OC)c1OC | 33.3 | 53 | 32.4 | 58.4 | Non-toxic | 92.2 | Non-toxic | 32.2 | 24 | – | 23.6 | – | – | 34.9 | – | – | – |
| COc1cc(Cc2nnc3n2N=C(c2ccc(Cl)cc2)CS3)cc(OC)c1OC | 25 | 32.6 | 13.5 | 23.4 | – | 101.1 | Non-toxic | 41 | – | – | – | – | – | – | – | – | – |
| COc1cc(CCc2nnc3n2N=C(c2ccc(Cl)cc2)CS3)cc(OC)c1OC | 25 | 50.2 | 28.5 | 54.8 | – | 101.9 | Non-toxic | 39.1 | 29.3 | – | 34.3 | – | – | 36.9 | – | – | – |
| COc1ccc(Cc2nnc3n2N=C(c2ccc(F)cc2)CS3)cc1 | 41.7 | 26.3 | 20.5 | 31.5 | – | 95.4 | Non-toxic | 53.6 | – | – | – | – | – | 34.3 | – | – | – |
| COc1cc(Cc2n[nH]c(=S)n2N)cc(OC)c1OC | 21.2 | 85.8 | 21.6 | 61 | – | 96.2 | Non-toxic | – | – | 30 | – | – | 32.3 | – | 49.2 | – | 24.9 |
